According to ChEMBL document CHEMBL4261527, “Benzylsulfanyl benzo-heterocycle amides and hydrazones as new agents against drug-susceptible and resistant Mycobacterium tuberculosis” (Medchemcomm, 2017):
Values after ≈ are worked out from the molar mass of the structure shown.

Assays:
[1] = test system: Mycobacterium tuberculosis; experiment: Antimycobacterial activity against Mycobacterium tuberculosis H37Rv ATCC 27294 measured after 7 days by microplate alamar blue assay; format: functional; settings: H37Rv ATCC 27294, 168 h
In short: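 Mtb H37Rv (ATCC 27294) grown in Middlebrook 7H12 broth; MIC read by Microplate Alamar Blue Assay (MABA).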

[2] = test system: Mycobacterium tuberculosis; experiment: Antimycobacterial activity against drug-susceptible Mycobacterium tuberculosis clinical isolate; format: functional
In short: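 Clinical isolates coded 960 (drug-susceptible), 330 (MDR) and 431 (XDR); MIC reported in μM.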

[3] = test system: Mycobacterium tuberculosis; experiment: Antimycobacterial activity against p-aminosalicyclic acid-resistant Mycobacterium tuberculosis ATCC 35821 by resazurin dye based fluorimetric method; format: functional
[4] = Cytotoxicity against African green monkey Vero cells assessed as cell viability at 0.01 ug/ml after 72 hrs by CCK8 assay (reference value: 100%); format: cell-based; settings: chlorocebus sabaeus, read-out: Activity
In short: (§1)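 Vero cells exposed to 0.01–20 μg/mL compound; vehicle control 0.625% DMSO set as 100%. Result given as percent cell viability.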

[5] = Cytotoxicity against African green monkey Vero cells assessed as cell viability at 0.02 ug/ml after 72 hrs by CCK8 assay (reference value: 100%); format: cell-based; settings: chlorocebus sabaeus, read-out: Activity; in short: as §1
[6] = Cytotoxicity against African green monkey Vero cells assessed as cell viability at 0.078 ug/ml after 72 hrs by CCK8 assay (reference value: 100%); format: cell-based; settings: chlorocebus sabaeus, read-out: Activity; in short: as §1
[7] = Cytotoxicity against African green monkey Vero cells assessed as cell viability at 0.156 ug/ml after 72 hrs by CCK8 assay (reference value: 100%); format: cell-based; settings: chlorocebus sabaeus, read-out: Activity; in short: as §1
[8] = Cytotoxicity against African green monkey Vero cells assessed as cell viability at 0.312 ug/ml after 72 hrs by CCK8 assay (reference value: 100%); format: cell-based; settings: chlorocebus sabaeus, read-out: Activity; in short: as §1
[9] = Cytotoxicity against African green monkey Vero cells assessed as cell viability at 0.625 ug/ml after 72 hrs by CCK8 assay (reference value: 100%); format: cell-based; settings: chlorocebus sabaeus, read-out: Activity; in short: as §1
[10] = Cytotoxicity against African green monkey Vero cells assessed as cell viability at 1.25 ug/ml after 72 hrs by CCK8 assay (reference value: 100%); format: cell-based; settings: chlorocebus sabaeus, read-out: Activity; in short: as §1
[11] = Cytotoxicity against African green monkey Vero cells assessed as cell viability at 2.5 ug/ml after 72 hrs by CCK8 assay (reference value: 100%); format: cell-based; settings: chlorocebus sabaeus, read-out: Activity; in short: as §1
[12] = Cytotoxicity against African green monkey Vero cells assessed as cell viability at 5 ug/ml after 72 hrs by CCK8 assay (reference value: 100%); format: cell-based; settings: chlorocebus sabaeus, read-out: Activity; in short: as §1
[13] = Cytotoxicity against African green monkey Vero cells assessed as cell viability at 10 ug/ml after 72 hrs by CCK8 assay (reference value: 100%); format: cell-based; settings: chlorocebus sabaeus, read-out: Activity; in short: as §1
[14] = Cytotoxicity against African green monkey Vero cells assessed as cell viability at 20 ug/ml after 72 hrs by CCK8 assay (reference value: 100%); format: cell-based; settings: chlorocebus sabaeus, read-out: Activity; in short: as §1
[15] = Cytotoxicity against African green monkey Vero cells assessed as cell viability at 0.039 ug/ml after 72 hrs by CCK8 assay (reference value: 100%); format: cell-based; settings: chlorocebus sabaeus, read-out: Activity; in short: as §1
[16] = Stability in human liver microsomes assessed as parent compound remaining after 15 mins by LC-MS/MS analysis; format: ADME, microsome; settings: read-out: Stability
In short: (§2)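 Compound incubated with human liver microsomes; percent remaining measured at 15, 30 and 60 min, relative to the amount at 0 min taken as 100%.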

[17] = Stability in human liver microsomes assessed as parent compound remaining after 30 mins by LC-MS/MS analysis; format: ADME, microsome; settings: read-out: Stability; in short: as §2
[18] = Stability in human liver microsomes assessed as parent compound remaining after 60 mins by LC-MS/MS analysis; format: ADME, microsome; settings: read-out: Stability; in short: as §2

SMILES: O=C(NCc1ccc(CSc2nc3ccccc3o2)cc1)c1cccnc1
- MIC [1]: 58.2 µM (≈ 21.9 µg/mL)

SMILES: COc1cc(/C=N/NC(=O)c2ccncc2)ccc1O [FTIVAZIDE]
- MIC [2]: 0.25 µM (≈ 0.0678 µg/mL)
- MIC [3]: 0.312 µg/mL (≈ 1.15 µM)
- viability at 72 h, 0.01 ug/ml [4]: 95%
- viability at 72 h, 0.02 ug/ml [5]: 105%
- viability at 72 h, 0.078 ug/ml [6]: 114%
- viability at 72 h, 0.156 ug/ml [7]: 96%
- viability at 72 h, 0.312 ug/ml [8]: 103%
- viability at 72 h, 0.625 ug/ml [9]: 100%
- viability at 72 h, 1.25 ug/ml [10]: 105%
- viability at 72 h, 2.5 ug/ml [11]: 110%
- viability at 72 h, 5 ug/ml [12]: 100%
- viability at 72 h, 10 ug/ml [13]: 95%
- viability at 72 h, 20 ug/ml [14]: 90%

SMILES: COc1c(N2C[C@@H]3CCCN[C@@H]3C2)c(F)cc2c(=O)c(C(=O)O)cn(C3CC3)c12 [MOXIFLOXACIN]
- MIC [1]: 0.5 µM (≈ 0.201 µg/mL)

SMILES: O=C(NCc1ccc(CSc2nc3ccccc3[nH]2)cc1)c1cccnc1
- MIC [1]: 60.3 µM (≈ 22.6 µg/mL)

SMILES: O=C(N/N=C/c1ccc(CSc2nc3ccccc3o2)cc1)c1ccncc1
- MIC [1]: 0.24 µM (≈ 0.0932 µg/mL)
- MIC [2]: 0.2 µM (≈ 0.0777 µg/mL)
- MIC [3]: 0.312 µg/mL (≈ 0.803 µM)
- viability at 72 h, 0.01 ug/ml [4]: 127%
- viability at 72 h, 0.02 ug/ml [5]: 127%
- viability at 72 h, 0.039 ug/ml [15]: 127%
- viability at 72 h, 0.078 ug/ml [6]: 119%
- viability at 72 h, 0.156 ug/ml [7]: 122%
- viability at 72 h, 0.312 ug/ml [8]: 120%
- viability at 72 h, 0.625 ug/ml [9]: 118%
- viability at 72 h, 1.25 ug/ml [10]: 123%
- viability at 72 h, 2.5 ug/ml [11]: 123%
- viability at 72 h, 5 ug/ml [12]: 123%
- viability at 72 h, 10 ug/ml [13]: 130%
- viability at 72 h, 20 ug/ml [14]: 109%
- remaining at 0.25 h [16]: 90.1%
- remaining at 0.5 h [17]: 76.5%
- remaining at 1 h [18]: 66.6%

SMILES: O=C(NCc1ccc(CSc2nc3ccccc3s2)cc1)c1ccncc1
- MIC [1]: > 128 µM

SMILES: O=C(N/N=C/c1ccc(CSc2nc3ccccc3[nH]2)cc1)c1ccncc1
- MIC [1]: 0.23 µM (≈ 0.0891 µg/mL)
- MIC [2]: 0.2 µM (≈ 0.0775 µg/mL)
- MIC [3]: 0.312 µg/mL (≈ 0.805 µM)
- viability at 72 h, 0.01 ug/ml [4]: 119%
- viability at 72 h, 0.02 ug/ml [5]: 116%
- viability at 72 h, 0.039 ug/ml [15]: 115%
- viability at 72 h, 0.078 ug/ml [6]: 116%
- viability at 72 h, 0.156 ug/ml [7]: 115%
- viability at 72 h, 0.312 ug/ml [8]: 111%
- viability at 72 h, 0.625 ug/ml [9]: 112%
- viability at 72 h, 1.25 ug/ml [10]: 119%
- viability at 72 h, 2.5 ug/ml [11]: 114%
- viability at 72 h, 5 ug/ml [12]: 113%
- viability at 72 h, 10 ug/ml [13]: 107%
- viability at 72 h, 20 ug/ml [14]: 107%
- remaining at 0.25 h [16]: 76.5%
- remaining at 0.5 h [17]: 62%
- remaining at 1 h [18]: 44.6%

SMILES: CO[C@H]1/C=C/O[C@@]2(C)Oc3c(C)c(O)c4c(O)c(c(/C=N/N5CCN(C)CC5)c(O)c4c3C2=O)NC(=O)/C(C)=C\C=C\[C@H](C)[C@H](O)[C@@H](C)[C@@H](O)[C@@H](C)[C@H](OC(C)=O)[C@@H]1C [RIFAMPIN]
- MIC [1]: 0.08 µM (≈ 0.0658 µg/mL)
- MIC [2]: 0.07 µM (≈ 0.0576 µg/mL)

SMILES: O=C(N/N=C/c1ccc(CSc2nc3ccccc3s2)cc1)c1cccnc1
- MIC [1]: > 128 µM

SMILES: CN[C@@H]1[C@H](O[C@H]2[C@H](O[C@H]3[C@H](O)[C@@H](O)[C@H](N=C(N)N)[C@@H](O)[C@@H]3N=C(N)N)O[C@@H](C)[C@]2(O)C=O)O[C@@H](CO)[C@H](O)[C@H]1O [STREPTOMYCIN]
- MIC [1]: 0.48 µM (≈ 0.279 µg/mL)

SMILES: O=[N+]([O-])c1cn2c(n1)OC[C@@H](OCc1ccc(OC(F)(F)F)cc1)C2 [PRETOMANID]
- MIC [1]: 0.44 µM (≈ 0.158 µg/mL)

SMILES: O=C(NCc1ccc(CSc2nc3ccccc3s2)cc1)c1cccnc1
- MIC [1]: > 128 µM

SMILES: O=C(N/N=C/c1ccc(CSc2nc3ccccc3s2)cc1)c1ccncc1
- MIC [1]: 0.24 µM (≈ 0.0971 µg/mL)
- MIC [2]: 0.2 µM (≈ 0.0809 µg/mL)
- MIC [3]: 0.625 µg/mL (≈ 1.55 µM)
- viability at 72 h, 0.01 ug/ml [4]: 97%
- viability at 72 h, 0.02 ug/ml [5]: 103%
- viability at 72 h, 0.039 ug/ml [15]: 99%
- viability at 72 h, 0.078 ug/ml [6]: 99%
- viability at 72 h, 0.156 ug/ml [7]: 97%
- viability at 72 h, 0.312 ug/ml [8]: 98%
- viability at 72 h, 0.625 ug/ml [9]: 94%
- viability at 72 h, 1.25 ug/ml [10]: 103%
- viability at 72 h, 2.5 ug/ml [11]: 101%
- viability at 72 h, 5 ug/ml [12]: 103%
- viability at 72 h, 10 ug/ml [13]: 96%
- viability at 72 h, 20 ug/ml [14]: 91%
- remaining at 0.25 h [16]: 76.3%
- remaining at 0.5 h [17]: 57.2%
- remaining at 1 h [18]: 34%

SMILES: NNC(=O)c1ccncc1 [ISONIAZID]
- MIC [1]: 0.81 µM (≈ 0.111 µg/mL)
- MIC [2]: 0.5 µM (≈ 0.0686 µg/mL)

SMILES: O=C(N/N=C/c1ccc(CSc2nc3ccccc3o2)cc1)c1cccnc1
- MIC [1]: 24.8 µM (≈ 9.63 µg/mL)

SMILES: O=C(NCc1ccc(CSc2nc3ccccc3[nH]2)cc1)c1ccncc1
- MIC [1]: 120 µM (≈ 45.1 µg/mL)

SMILES: O=C(NCc1ccc(CSc2nc3ccccc3o2)cc1)c1ccncc1
- MIC [1]: 0.9 µM (≈ 0.338 µg/mL)
- MIC [2]: 16 µM (≈ 6.01 µg/mL)

SMILES: O=C(N/N=C/c1ccc(CSc2nc3ccccc3[nH]2)cc1)c1cccnc1
- MIC [1]: 114 µM (≈ 44.3 µg/mL)
